Experiment [1] concerns the target Muscarinic acetylcholine receptor. The experiment can be described thus: In vitro binding affinity to muscarinic acetylcholine receptor site in rat brain assayed using [3H]oxotremorine-M as the radioligand. The experiment is classed as tissue-based.
Experiment [2] addresses Muscarinic acetylcholine receptor (Rattus norvegicus) (UniProt P08482+P08483+P08485+P08911+P10980).
Experiment [3] deals with Muscarinic acetylcholine receptor. The experiment can be described thus: (§1) Agonist activity at muscarinic acetylcholine receptor in isolated guinea pig ileum. The experiment is classed as functional, tissue-based, Cavia porcellus.
Experiment [4] shares this target. The experiment can be described thus: In Vitro binding affinity to the muscarinic acetylcholine receptor site in rat brain by using [3H]QNB as the radioligand. In kind it is tissue-based.
In experiment [5] the target is Muscarinic acetylcholine receptor (Cavia porcellus). The experiment can be described thus: Antagonist activity at muscarinic acetylcholine receptor in isolated guinea pig ileum.
In experiment [6] the target is Muscarinic acetylcholine receptor M3 (Cavia porcellus) (UniProt Q8VH26). The experiment can be described thus: Antagonist activity at muscarinic acetylcholine receptor in isolated guinea pig ileum. The experiment is classed as functional, tissue-based. In a few lines:
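Isolated guinea pig ileum in tyrode solution; agonist dose-response curves built sequentially with 30-s contact time. Antagonist added to the tyrode 5 min before agonist responses were retested. K_B from regression analysis using at least four points, n = 4-8 per point.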

The target of experiment [7] is Muscarinic acetylcholine receptor. Described as §1. In kind it is functional, tissue-based, Cavia porcellus. In a few lines:
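Isolated ileum in Tyrode solution. Cumulative-free sequential agonist dose-response curves, 30-s contact time per dose. Contraction read out; EC50 derived from the curves. Efficacy expressed as percent of maximal contraction relative to the full agonist acetylcholine.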
The source holds these as a separate data set.

Experiment [8] has as its target Muscarinic acetylcholine receptor (Cavia porcellus). The experiment in a line: Antagonistic activity at muscarinic acetylcholine receptor in isolated guinea pig ileum.

This is an account of results in ChEMBL document CHEMBL1125247, “Muscarinic cholinergic agonists and antagonists of the 3-(3-alkyl-1,2,4-oxadiazol-5-yl)-1,2,5,6-tetrahydropyridine type. Synthesis and structure-activity relationships” (J Med Chem, 1991).

Sequence of Muscarinic acetylcholine receptor M3 (Cavia porcellus) (Q8VH26 1-587): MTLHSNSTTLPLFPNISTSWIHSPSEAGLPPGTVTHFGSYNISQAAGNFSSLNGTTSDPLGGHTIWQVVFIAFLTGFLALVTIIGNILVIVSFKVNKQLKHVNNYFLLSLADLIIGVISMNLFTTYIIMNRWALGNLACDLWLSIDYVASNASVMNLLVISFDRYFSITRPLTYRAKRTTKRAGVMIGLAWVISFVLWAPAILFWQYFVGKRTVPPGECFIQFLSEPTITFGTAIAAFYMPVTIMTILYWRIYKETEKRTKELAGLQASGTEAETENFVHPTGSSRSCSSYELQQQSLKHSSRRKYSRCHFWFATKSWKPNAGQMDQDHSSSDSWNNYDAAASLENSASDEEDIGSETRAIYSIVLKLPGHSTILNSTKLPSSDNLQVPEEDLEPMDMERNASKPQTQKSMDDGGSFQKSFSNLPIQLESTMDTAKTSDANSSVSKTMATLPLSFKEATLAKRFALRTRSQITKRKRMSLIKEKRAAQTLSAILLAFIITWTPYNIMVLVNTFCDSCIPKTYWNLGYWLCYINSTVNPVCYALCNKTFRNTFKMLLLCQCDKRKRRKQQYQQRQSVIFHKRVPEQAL

`CCCCCc1noc(C2=CCCN(C)C2)n1.O=C(O)C(=O)O`: the IC50 was 36.9 nM in experiment [1] and 6700 nM in experiment [4]. In experiment [2], this molecule came in with a Muscarinic agonist index of 29. Also, in experiment [3], the concentration giving a half-maximal response (EC50) came out at 620 nM.
Take `CCc1noc(C2=CCCN(C)C2)n1.O=C(O)C(=O)O`: the half-maximal inhibitory concentration (IC50) in experiment [1] stood at 11 nM; in experiment [4], 35300 nM. In addition, the Muscarinic agonist index in experiment [2] was 520. The same molecule showed an EC50 in experiment [3] of 200 nM.
`CCc1nc(C2=CCCN(C)C2)no1.O=C(O)C(=O)O`: the IC50 in experiment [1] came out at 954 nM; in experiment [4] it was 156000 nM. For the same molecule, the Muscarinic agonist index in experiment [2] worked out at 26. The molecule also displayed a concentration for a half-maximal effect (EC50) in experiment [3] of over 30000 nM. In experiment [5], this molecule returned a Kb of 5750 nM.
In the case of `CCCCc1noc(C2CN3CCC2CC3)n1` (configuration not stated), the values for the half-inhibitory concentration (IC50) in experiment [1] and in experiment [4] were 58.5 nM and 1500 nM, respectively. The molecule also gave a Kb in experiment [6] of 70 nM. Further, the Muscarinic agonist index in experiment [2] came out at 4. The EC50 in experiment [7] is over 30000 nM.
On to `CCCCCCCc1noc(C2=CCCN(C)C2)n1.O=C(O)C(=O)O`, for which the IC50 amounted to 28.3 nM in experiment [1] and 9100 nM in experiment [4]. In experiment [2], this molecule came in with a Muscarinic agonist index of 52. Also, the concentration giving a half-maximal response (EC50) in experiment [3] was found to be 130 nM.
Turning to `CN1CCC=C(c2nc(C3CCCCCC3)no2)C1.O=C(O)C(=O)O`, the half-inhibitory concentration (IC50) in experiment [1] was over 850 nM; in experiment [4] it was 16000 nM. Further, the antagonist dissociation constant (Kb) in experiment [6] was 160 nM. This molecule registered a Muscarinic agonist index in experiment [2] of under 3. Moreover, the EC50 in experiment [3] is over 30000 nM.
On to `CCCCc1noc(C2=CCCN(C)C2)n1.O=C(O)C(=O)O`, for which the IC50 in experiment [1] was found to be 14.1 nM; in experiment [4], 15800 nM. In experiment [2], this molecule gave a Muscarinic agonist index of 181. The same molecule displayed a concentration for a half-maximal effect (EC50) in experiment [3] of 150 nM.
As for `CCCCc1noc(C2=CCCN(CC)C2)n1`, the IC50 came out at 86.2 nM in experiment [1] and 20600 nM in experiment [4]. The Kb in experiment [6] is 700 nM. In experiment [2], this molecule came in with a Muscarinic agonist index of 39. In experiment [3], this molecule gave a half-maximal effective concentration (EC50) of over 30000 nM.
For `CN1CCC=C(c2nc(CC3CC3)no2)C1.O=C(O)C(=O)O`, the 50% inhibitory concentration (IC50) in experiment [1] is 7.8 nM; in experiment [4], 11300 nM. Also, in experiment [2], the Muscarinic agonist index is 235. In addition, in experiment [3], the concentration for a half-maximal effect (EC50) is 1000 nM.
In the case of `CCCCc1noc(C2=CCC3CCC2N3C)n1` (configuration not stated), the results for the half-inhibitory concentration (IC50) in experiment [1] and in experiment [4] were 181 nM and 8900 nM, respectively. Also, in experiment [6], the antagonist equilibrium constant (Kb) is 220 nM. The molecule further yielded a Muscarinic agonist index in experiment [2] of 8. This molecule also registered an EC50 in experiment [3] of over 30000 nM.
With `CCCc1nc(C2=CCCN(C)C2)no1.O=C(O)C(=O)O`, the IC50 in experiment [1] worked out at 681 nM; in experiment [4], 88000 nM. The antagonist equilibrium constant (Kb) in experiment [6] was 3380 nM. Besides, in experiment [2], the Muscarinic agonist index was determined as 80. Besides, in experiment [3], the EC50 was over 30000 nM.
The matching figures for `CN1CCC=C(c2nc(C(C)(C)C)no2)C1.O=C(O)C(=O)O`: 286 nM, 9000 nM, 200 nM, 5 and over 30000 nM.
Consider `CC(C)c1noc(C2=CCCN(C)C2)n1.O=C(O)C(=O)O`, for which the IC50 in experiment [1] turned out to be 182 nM; in experiment [4], 15800 nM. Moreover, in experiment [6], the Kb is 200 nM. Further, the Muscarinic agonist index in experiment [2] is 14. Moreover, in experiment [3], the EC50 was over 30000 nM.
The corresponding values for `CN1CCC=C(c2nc(C3CC3)no2)C1.O=C(O)C(=O)O` are 78 nM, 6800 nM, 150 nM, 14 and over 30000 nM.
On to `CN1CCC=C(c2nc(C3CCCC3)no2)C1.O=C(O)C(=O)O`, for which the concentration for half-maximal inhibition (IC50) in experiment [1] was 102 nM; in experiment [4] it was 10800 nM. The same molecule returned an antagonist equilibrium constant (Kb) in experiment [6] of 1550 nM. The same molecule yielded a Muscarinic agonist index in experiment [2] of 15. Moreover, the EC50 in experiment [3] was over 30000 nM.
`CCOCCc1noc(C2=CCCN(C)C2)n1.O=C(O)C(=O)O`: the IC50 in experiment [1] worked out at 107 nM; in experiment [4] it was 42800 nM. For the same molecule, the Muscarinic agonist index in experiment [2] was 65. In experiment [3], this molecule had an EC50 of 1280 nM.
For `CN1CCC=C(c2nc(C3CCC3)no2)C1.O=C(O)C(=O)O`, the figures for the IC50 in experiment [1] and in experiment [4] were 191 nM and 12900 nM, respectively. In experiment [2], this molecule showed a Muscarinic agonist index of 11. Besides, the EC50 in experiment [7] was over 30000 nM. This molecule showed a Kb in experiment [8] of 650 nM.
In the case of `COCc1noc(C2=CCCN(C)C2)n1.O=C(O)C(=O)O`, the IC50 was 43.5 nM in experiment [1] and 66900 nM in experiment [4]. In addition, the Muscarinic agonist index in experiment [2] was found to be 249. Further, the EC50 in experiment [3] worked out at 420 nM.
The matching figures for `CCCc1noc(C2=CCCN(C)C2)n1.O=C(O)C(=O)O`: 6.3 nM, 17400 nM, 447 and 100 nM.
For `Cc1nc(C2=CCCN(C)C2)no1.O=C(O)C(=O)O`, the concentration for half-maximal inhibition (IC50) in experiment [1] is 955 nM; in experiment [4], 401000 nM. Also, in experiment [2], the Muscarinic agonist index turned out to be 68. Further, the EC50 in experiment [3] is over 30000 nM. For the same molecule, the Kb in experiment [5] was determined as 8000 nM.
Consider `Cc1noc(C2=CCCN(C)C2)n1.O=C(O)C(=O)O`, for which the IC50 amounted to 12.3 nM in experiment [1] and 41000 nM in experiment [4]. For the same molecule, the Muscarinic agonist index in experiment [2] is 540. The same molecule came in with an EC50 in experiment [3] of 32 nM.
Consider `CCCCc1noc(C2=CCC(C)N(C)C2)n1` (configuration not stated), for which the IC50 in experiment [1] was 145 nM; in experiment [4] it was 10200 nM. The same molecule came in with a Kb in experiment [6] of 130 nM. The Muscarinic agonist index in experiment [2] worked out at 11. In experiment [3], the EC50 was over 30000 nM.
With `CCCCc1noc(C2=CC(C)CNC2)n1` (configuration not stated), the figures for the IC50 in experiment [1] and in experiment [4] were 685 nM and 64300 nM, respectively. The molecule further registered a Muscarinic agonist index in experiment [2] of 15. This molecule yielded an EC50 in experiment [3] of over 30000 nM.
The corresponding values for `CCCCc1noc(C2=CCCNC2)n1` are 12.1 nM, 25300 nM, 339 and 320 nM.
The matching figures for `CCCCCCCCc1noc(C2=CCCN(C)C2)n1.O=C(O)C(=O)O`: 59.9 nM, 11000 nM, 30 and 1460 nM.
As for `COCCc1noc(C2=CCCN(C)C2)n1.O=C(O)C(=O)O`, the concentration for half-maximal inhibition (IC50) in experiment [1] is 144 nM; in experiment [4], 41500 nM. In addition, the Muscarinic agonist index in experiment [2] stood at 47. Also, the EC50 in experiment [3] is 720 nM.

For orientation: IC50 means the concentration needed to halve the response being measured. Read a high IC50 as a need for much substance. The term EC50 denotes the concentration at which the effect is half-maximal. What is called Kb is the equilibrium dissociation constant of an antagonist, usually derived from a functional assay. A higher Kb goes with a less potent antagonist.
